Test results as given in ChEMBL document CHEMBL1800004, “Discovery of 4-anilinofuro[2,3-b]quinoline derivatives as selective and orally active compounds against non-small-cell lung cancers” (J Med Chem, 2011).
Values belong to the molecule of their own block, whether it stands above or below them. Calls of active or inactive are those of the source. No cut-off for these calls is given here.

Columns and labels:
NCI-H460 [1] = test: Antitumor activity against human NCI-H460 cells xenografted subcutaneously in BALB/c nude mouse assessed as survival rate at 60 to 120 mg/kg, po qd for 6 days relative to control; assay type: functional, organism-based
How it was run: (§1)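 NCI-H460 cells were grown in RPMI1640 with 10% NBS and harvested by trypsin. 5 × 10⁶ cells in 40% Matrigel were injected subcutaneously into the flanks of 6–8-week-old Balb/c nude mice. Once tumors reached 5 mm³, dosing ran 6 days (ip 10 or 20; oral 60 or 120), vehicle DMSO/1.4% Tween 80/1% carboxymethylcellulose saline. Tumors were caliper-measured, weighed at sacrifice, and survival analyzed by Kaplan–Meier.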

NCI-H460 [2] = test: Antitumor activity against human NCI-H460 cells xenografted subcutaneously in BALB/c nude mouse assessed as decreased tumor size at 60 to 120 mg/kg, po qd for 6 days relative to control; assay type: functional, organism-based; how it was run: as §1
NCI-H460 [3] = test: Antitumor activity against human NCI-H460 cells xenografted subcutaneously in BALB/c nude mouse assessed as decreased tumor size at 10 to 20 mg/kg, ip for 6 days relative to control; assay type: functional, organism-based; how it was run: as §1
NCI-H460 [4] = test: Antitumor activity against human NCI-H460 cells xenografted subcutaneously in BALB/c nude mouse assessed as increased tumor regression at 10 to 20 mg/kg, ip for 6 days relative to control; assay type: functional, organism-based; how it was run: as §1
NCI-H460 [5] = test: Effect on cell cycle in human NCI-H460 cells assessed as rounded-up phenotype at 1 uM after 24 hrs; assay type: functional, cell-based
How it was run: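 Morphology of H460 cells was inspected for rounding after 1 μM treatment for 24 h.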

NCI-H460 [6] = test: Antitumor activity against human NCI-H460 cells xenografted subcutaneously in BALB/c nude mouse assessed as increased tumor regression at 60 to 120 mg/kg, po for 6 days relative to control; assay type: functional, organism-based; how it was run: as §1
NCI-H460 [7] = test: Cell cycle arrest in human NCI-H460 cells assessed as cell accumulation in 4N ploidy after 24 hrs using propidium iodide staining based flow cytometric analysis; assay type: functional
NCI-H460 [8] = test: Induction of apoptosis human NCI-H460 cells assessed as caspase 3 cleavage; assay type: functional, cell-based
NCI-H460 [9] = test: Induction of apoptosis human NCI-H460 cells assessed as PARP cleavage; assay type: functional, cell-based
NCI-H460 [10] = test: Increase in MPM2 phosphoprotein level in human NCI-H460 cells after 16 hrs by immunoblotting analysis; assay type: functional, cell-based
How it was run: (§2)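 H460 lysates were immunoblotted for MPM2 and cyclin B after 16 h treatment across a concentration series.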

NCI-H460 [11] = test: Increase in cyclin B level in human NCI-H460 cells after 16 hrs by immunoblotting analysis; assay type: functional, cell-based; how it was run: as §2
NCI-H460 [12] = test: Antimitotic activity in human NCI-H460 cells assessed as mitotic catastrophe at 3 uM after 12 hrs using DAPI staining based immunofluorescence analysis; assay type: functional, cell-based
How it was run: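 H460 cells were treated at 3 μM for 12 h and co-stained for α-tubulin (immunofluorescence) and DAPI. Images were taken at 1000×, and centrosome number was counted in 50 cells.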

Bos taurus [13] = organism: Bos taurus; test: Inhibition of bovine tubulin assessed as inhibition of microtubule formation preincubated at 1 uM by light-scattering assay relative to control
How it was run: (§3)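 Light-scattering assay with 5 μg bovine tubulin preincubated with compound. Spontaneous microtubule formation was followed as turbidity increase at OD 340 nm and compared with the untreated control.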

Bos taurus [14] = organism: Bos taurus; test: Inhibition of bovine tubulin assessed as inhibition of microtubule formation preincubated at 3 uM by light-scattering assay; how it was run: as §3
[15] = biological target: T1, DNA topoisomerase 1 (Homo sapiens) (UniProt P11387); test: Inhibition of human topoisomerase 1 mediated relaxation of super coiled pBR322 plasmid DNA at 30 uM after 30 mins by agarose gel electrophoresis
T1 sequence (whole entry): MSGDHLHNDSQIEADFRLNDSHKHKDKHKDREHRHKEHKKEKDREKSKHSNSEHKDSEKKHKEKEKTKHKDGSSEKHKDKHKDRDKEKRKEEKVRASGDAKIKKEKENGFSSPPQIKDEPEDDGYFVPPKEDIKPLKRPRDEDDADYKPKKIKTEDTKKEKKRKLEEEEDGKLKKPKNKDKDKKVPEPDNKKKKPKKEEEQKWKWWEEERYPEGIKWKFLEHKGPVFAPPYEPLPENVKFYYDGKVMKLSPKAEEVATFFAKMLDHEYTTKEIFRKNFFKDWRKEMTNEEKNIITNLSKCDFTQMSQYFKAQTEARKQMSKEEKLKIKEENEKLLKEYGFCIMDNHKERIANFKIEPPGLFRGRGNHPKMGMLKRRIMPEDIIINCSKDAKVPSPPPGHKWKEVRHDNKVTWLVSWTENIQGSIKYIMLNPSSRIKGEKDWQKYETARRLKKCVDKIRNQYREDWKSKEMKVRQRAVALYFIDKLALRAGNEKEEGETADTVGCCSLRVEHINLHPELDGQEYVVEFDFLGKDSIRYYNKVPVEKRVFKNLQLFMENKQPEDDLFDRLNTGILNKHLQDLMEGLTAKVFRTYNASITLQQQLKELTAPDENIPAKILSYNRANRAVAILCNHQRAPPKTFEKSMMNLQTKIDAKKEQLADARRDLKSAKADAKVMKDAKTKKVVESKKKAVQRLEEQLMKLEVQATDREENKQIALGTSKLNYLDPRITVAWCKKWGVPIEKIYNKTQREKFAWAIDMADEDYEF

[16] = biological target: DNA topoisomerase 2-alpha (Homo sapiens) (UniProt P11388); test: Inhibition of human topoisomerase 2 mediated relaxation of super coiled pBR322 plasmid DNA at 30 uM after 30 mins by agarose gel electrophoresis
H1229 = test: Anticancer activity against human H1229 cells xenografted in orthotropic lung cancer nude mouse model assessed as cancer growth inhibition at 120 mg/kg, po administered for 2 weeks monitored for 10 weeks; assay type: functional, organism-based; parameters: dose 120 mg/kg
How it was run: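 Orthotopic lung model using H-1229 cells. Nude mice were irradiated (500 rads γ) and anesthetized with ketamine/xylazine (160/12 mg/kg, im), then tumor tissue was implanted by cannula. Oral dosing lasted 2 weeks. Mice were checked daily for morbidity, and animal and primary tumor weights were recorded over 10 weeks.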

NCI-H460 [17] = test: Antitumor activity against human NCI-H460 cells xenografted subcutaneously in BALB/c nude mouse assessed as survival rate at 10 to 20 mg/kg, ip for 6 days relative to control; assay type: functional, organism-based; how it was run: as §1
[18] = Volume of distribution at steady state in fasted CD-1(Crl) mouse at 2 mg/kg, iv administered as single dose; assay type: ADME, organism-based; parameters: dose 2 mg/kg, route intravenous; details: in vivo, read-out: Vdss
How it was run: (§4)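 Fasted male CD-1 (Crl) mice received a single intravenous dose of 2.0 mg/kg or a single oral dose of 20 mg/kg. Parameters came from mean plasma concentration–time profiles, run by a contract lab.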

Lung = test: Drug uptake in lung of orthotropic lung cancer nude mouse model xenografted with human H1229 cells at 120 mg/kg, po administered for 2 weeks; assay type: ADME, organism-based; parameters: dose 120 mg/kg, route oral; details: in vivo, 336 h
[19] = Aqueous solubility of the compound by UV/ vis spectrophotometry; assay type: physicochemical
How it was run: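 Excess solid was added to doubly distilled water, sonicated 5 min, then stirred overnight at 25 °C to reach equilibrium. After centrifugation, supernatant absorbance was read by UV/vis at 315–420 nm against per-compound standard curves.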

[20] = Cmax in fasted CD-1(Crl) mouse at 2 mg/kg, iv administered as single dose; assay type: ADME, organism-based; parameters: dose 2 mg/kg, route intravenous; details: in vivo
How it was run: (§5)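 Fasted male CD-1 (Crl) mice each received a single intravenous dose of 2.0 mg/kg or a single oral dose of 20 mg/kg, and plasma concentration–time profiles were recorded. For the iv route, Cmax was extrapolated to plasma concentration at time 0. Half-life was derived from terminal time-point windows specified per compound.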

[21] = AUC (0 to infinity) in fasted CD-1(Crl) mouse at 2 mg/kg, iv administered as single dose; assay type: ADME, organism-based; parameters: time infinity, dose 2 mg/kg, route intravenous; details: plasma; how it was run: as §5
[22] = Mean residence time in fasted CD-1(Crl) mouse at 2 mg/kg, iv administered as single dose; assay type: ADME, organism-based; parameters: dose 2 mg/kg, route intravenous; details: in vivo; how it was run: as §4
[23] = Clearance in fasted CD-1(Crl) mouse at 2 mg/kg, iv administered as single dose; assay type: ADME, organism-based; parameters: dose 2 mg/kg, route intravenous; details: in vivo; how it was run: as §5
[24] = Apparent volume of distribution in fasted CD-1(Crl) mouse at 2 mg/kg, iv administered as single dose; assay type: ADME, organism-based; parameters: dose 2 mg/kg, route intravenous; details: in vivo, read-out: Vz; how it was run: as §5
[25] = Cmax in fasted CD-1(Crl) mouse at 20 mg/kg, po administered as single dose; assay type: ADME, organism-based; parameters: dose 20 mg/kg, route oral; details: in vivo; how it was run: as §5
[26] = AUC (0 to infinity) in fasted CD-1(Crl) mouse at 20 mg/kg, po administered as single dose; assay type: ADME, organism-based; parameters: dose 20 mg/kg, route oral, time infinity; details: plasma; how it was run: as §5
[27] = Tmax in fasted CD-1(Crl) mouse at 20 mg/kg, po administered as single dose; assay type: ADME, organism-based; parameters: dose 20 mg/kg, route oral; details: in vivo; how it was run: as §4
[28] = Mean residence time in fasted CD-1(Crl) mouse at 20 mg/kg, po administered as single dose; assay type: ADME, organism-based; parameters: dose 20 mg/kg, route oral; details: in vivo; how it was run: as §4
[29] = Oral bioavailability in fasted CD-1(Crl) mouse at 20 mg/kg administered as single dose; assay type: ADME, organism-based; details: in vivo; how it was run: as §4
[30] = Half life in fasted CD-1(Crl) mouse at 2 mg/kg, iv administered as single dose measured after 9 to 27 hrs post dose; assay type: ADME, organism-based; parameters: dose 2 mg/kg, route intravenous; details: in vivo; how it was run: as §5
[31] = Half life in fasted CD-1(Crl) mouse at 20 mg/kg, po administered as single dose measured after 2 to 24 hrs post dose; assay type: ADME, organism-based; parameters: dose 20 mg/kg, route oral; details: in vivo; how it was run: as §5

DNA topoisomerase 2-alpha (Homo sapiens), sequence (P11388 whole entry): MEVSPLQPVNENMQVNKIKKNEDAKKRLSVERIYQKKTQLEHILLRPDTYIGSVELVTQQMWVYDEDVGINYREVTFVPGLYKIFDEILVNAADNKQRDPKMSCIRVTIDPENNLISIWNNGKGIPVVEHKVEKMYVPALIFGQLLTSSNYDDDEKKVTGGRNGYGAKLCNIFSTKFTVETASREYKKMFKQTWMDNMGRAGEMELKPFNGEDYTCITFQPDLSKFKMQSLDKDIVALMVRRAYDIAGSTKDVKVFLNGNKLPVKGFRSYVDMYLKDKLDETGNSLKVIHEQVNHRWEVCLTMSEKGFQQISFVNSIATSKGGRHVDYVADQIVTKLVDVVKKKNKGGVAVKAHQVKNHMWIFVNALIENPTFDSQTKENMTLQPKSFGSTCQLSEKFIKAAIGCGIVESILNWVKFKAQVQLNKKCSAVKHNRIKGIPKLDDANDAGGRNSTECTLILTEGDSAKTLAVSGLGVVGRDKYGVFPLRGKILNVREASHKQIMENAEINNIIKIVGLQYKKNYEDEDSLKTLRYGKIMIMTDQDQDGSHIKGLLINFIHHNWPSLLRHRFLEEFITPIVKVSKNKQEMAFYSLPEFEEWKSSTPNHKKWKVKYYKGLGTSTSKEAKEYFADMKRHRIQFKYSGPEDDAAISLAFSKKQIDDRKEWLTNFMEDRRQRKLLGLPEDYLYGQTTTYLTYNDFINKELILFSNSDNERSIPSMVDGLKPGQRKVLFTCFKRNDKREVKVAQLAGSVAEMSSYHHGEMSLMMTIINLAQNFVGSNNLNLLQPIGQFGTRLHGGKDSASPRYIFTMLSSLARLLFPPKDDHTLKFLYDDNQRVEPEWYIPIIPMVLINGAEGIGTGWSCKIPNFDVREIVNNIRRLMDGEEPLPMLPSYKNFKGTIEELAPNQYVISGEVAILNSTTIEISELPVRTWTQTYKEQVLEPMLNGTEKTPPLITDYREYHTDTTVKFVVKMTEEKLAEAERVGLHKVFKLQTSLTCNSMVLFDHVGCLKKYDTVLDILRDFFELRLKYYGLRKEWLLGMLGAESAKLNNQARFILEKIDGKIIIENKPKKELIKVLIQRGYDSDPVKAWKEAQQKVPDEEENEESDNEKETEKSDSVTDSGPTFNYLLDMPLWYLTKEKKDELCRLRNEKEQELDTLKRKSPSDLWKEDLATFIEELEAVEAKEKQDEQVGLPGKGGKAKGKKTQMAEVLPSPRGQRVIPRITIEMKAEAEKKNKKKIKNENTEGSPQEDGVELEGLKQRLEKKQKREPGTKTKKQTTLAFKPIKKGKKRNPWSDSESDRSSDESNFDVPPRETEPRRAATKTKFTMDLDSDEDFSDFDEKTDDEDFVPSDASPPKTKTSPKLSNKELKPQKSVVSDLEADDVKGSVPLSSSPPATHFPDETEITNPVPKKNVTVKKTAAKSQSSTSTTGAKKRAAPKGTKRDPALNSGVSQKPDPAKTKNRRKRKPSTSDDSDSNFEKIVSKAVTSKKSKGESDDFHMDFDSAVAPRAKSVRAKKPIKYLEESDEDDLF

- inhibition (Bos taurus [13]): 50%
- inhibition (Bos taurus [14]): Active
- inhibition [15]: inactive
- inhibition [16]: inactive
SMILES: C/C(=N\OCCN)c1ccc(Nc2c3ccccc3nc3occc23)cc1
- Activity (NCI-H460 [1]): Active
- Activity (NCI-H460 [2]): Active
- Activity (NCI-H460 [3]): Active
- Activity (NCI-H460 [4]): Active
- Activity (NCI-H460 [5]): Active
- Activity (NCI-H460 [6]): Active
- Activity (NCI-H460 [7]): Dose-dependent effect
- Activity (NCI-H460 [8]): Dose-dependent effect
- Activity (NCI-H460 [9]): Dose-dependent effect
- Activity (NCI-H460 [10]): Dose-dependent effect
- Activity (NCI-H460 [11]): Dose-dependent effect
- Activity (NCI-H460 [12]): Active
- Activity (H1229): Active
- Activity (NCI-H460 [17]): Active

- Vd [18]: 13.5 L/kg
- Drug uptake (Lung): Active
- solubility [19]: 1.05 mg/mL
- Cmax [20]: 1.49 µg/mL
- AUC(0-inf) [21]: 0.363 µg·h/mL
- MRT [22]: 2.5 h
- clearance [23]: 5.51 L/h/kg
- Vd [24]: 38.8 L/kg
- Cmax [25]: 1.91 µg/mL
- AUC(0-inf) [26]: 2.07 µg·h/mL
- Tmax [27]: 0.5 h
- MRT [28]: 3 h
- bioavailability [29]: 57.1%
- half-life [30]: 4.9 h
- half-life [31]: 3.4 h
SMILES: C/C(=N\OCCN)c1ccc(Nc2c3ccccc3nc3occc23)cc1.Cl
